Measured values from ChEMBL document CHEMBL1138144 (J Med Chem, 2006).

Legend:
[1] = molecular target: T1, Sodium-dependent serotonin transporter (Homo sapiens, UniProt P31645); assay: Inhibition of [3H] serotonin uptake into human SERT expressed in HEK293 cells; format: functional, cell-based
In short: (§1)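 Confluent HEK293 cells expressing hDAT or hSERT, scraped into Krebs-HEPES. Preincubated 10 min at 25°C with compound (0.1% DMSO final). Uptake started with [3H]dopamine or [3H]serotonin (20 nM final) and stopped after 10 min by filtration on PEI-soaked GF/C filters. Non-specific uptake: 5 µM mazindol (DAT) or 5 µM imipramine (SERT). IC50 from triplicate 6-concentration curves, 2–3 independent determinations.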

[2] = molecular target: T2, Sodium-dependent noradrenaline transporter (Homo sapiens, UniProt P23975); assay: Inhibition of [3H] norepinephrine uptake into human NET expressed in HEK293 cells; format: functional, cell-based
T2 sequence (P23975 whole entry): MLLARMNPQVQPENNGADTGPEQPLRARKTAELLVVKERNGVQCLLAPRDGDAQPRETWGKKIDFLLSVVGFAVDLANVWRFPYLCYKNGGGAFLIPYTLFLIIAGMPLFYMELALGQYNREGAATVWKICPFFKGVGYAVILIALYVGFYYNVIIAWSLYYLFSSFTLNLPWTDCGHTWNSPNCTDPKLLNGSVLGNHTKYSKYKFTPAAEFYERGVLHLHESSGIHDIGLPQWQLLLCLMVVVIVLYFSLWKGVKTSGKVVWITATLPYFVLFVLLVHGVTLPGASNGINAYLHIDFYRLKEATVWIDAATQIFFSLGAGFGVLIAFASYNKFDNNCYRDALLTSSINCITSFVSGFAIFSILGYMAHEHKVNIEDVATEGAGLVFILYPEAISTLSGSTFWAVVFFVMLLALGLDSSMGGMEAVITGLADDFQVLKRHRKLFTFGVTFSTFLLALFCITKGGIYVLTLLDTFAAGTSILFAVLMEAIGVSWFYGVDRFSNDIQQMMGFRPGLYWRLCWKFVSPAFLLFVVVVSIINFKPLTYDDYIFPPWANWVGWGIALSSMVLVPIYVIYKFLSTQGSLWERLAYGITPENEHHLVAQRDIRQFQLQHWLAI

[3] = molecular target: T1, Sodium-dependent serotonin transporter; assay: Displacement of [125I]RTI-55 from human SERT expressed in HEK293 cells; format: cell-based
In short: (§2)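 Membranes from HEK293 cells expressing hDAT or hSERT, grown to 80% confluence, lysed in 2 mM HEPES/1 mM EDTA, spun and resuspended in 0.32 M sucrose. About 10–15 µg protein preincubated 10 min with compound in Krebs-HEPES pH 7.4 (0.1% DMSO final). Filtered on GF/C. Non-specific binding: 5 µM mazindol (DAT) or 5 µM imipramine (SERT). Duplicates, 2–3 experiments, IC50 converted to Ki by Cheng-Prusoff.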

[4] = molecular target: T2, Sodium-dependent noradrenaline transporter; assay: Displacement of [125I]RTI-55 from human NET expressed in HEK293 cells; format: cell-based
[5] = molecular target: T3, 5-hydroxytryptamine receptor 2C (Homo sapiens, UniProt P28335); assay: Inhibitory activity against 5HT1C
T3 sequence (P28335 whole entry): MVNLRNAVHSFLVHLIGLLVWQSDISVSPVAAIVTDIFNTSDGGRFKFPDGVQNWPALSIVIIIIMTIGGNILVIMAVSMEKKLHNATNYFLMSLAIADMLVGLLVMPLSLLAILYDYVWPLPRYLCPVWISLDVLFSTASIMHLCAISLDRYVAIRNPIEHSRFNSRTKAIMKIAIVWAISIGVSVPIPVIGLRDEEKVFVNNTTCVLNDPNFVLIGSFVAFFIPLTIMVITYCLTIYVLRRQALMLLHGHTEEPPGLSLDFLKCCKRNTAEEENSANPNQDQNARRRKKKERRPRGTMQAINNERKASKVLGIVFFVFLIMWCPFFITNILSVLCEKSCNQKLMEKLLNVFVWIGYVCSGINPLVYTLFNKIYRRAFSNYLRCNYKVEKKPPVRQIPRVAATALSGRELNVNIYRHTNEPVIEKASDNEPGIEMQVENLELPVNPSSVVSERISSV

[6] = molecular target: T4, 5-hydroxytryptamine receptor 1A (Homo sapiens, UniProt P08908); assay: Inhibitory activity against 5HT1A
T4 sequence (P08908 whole entry): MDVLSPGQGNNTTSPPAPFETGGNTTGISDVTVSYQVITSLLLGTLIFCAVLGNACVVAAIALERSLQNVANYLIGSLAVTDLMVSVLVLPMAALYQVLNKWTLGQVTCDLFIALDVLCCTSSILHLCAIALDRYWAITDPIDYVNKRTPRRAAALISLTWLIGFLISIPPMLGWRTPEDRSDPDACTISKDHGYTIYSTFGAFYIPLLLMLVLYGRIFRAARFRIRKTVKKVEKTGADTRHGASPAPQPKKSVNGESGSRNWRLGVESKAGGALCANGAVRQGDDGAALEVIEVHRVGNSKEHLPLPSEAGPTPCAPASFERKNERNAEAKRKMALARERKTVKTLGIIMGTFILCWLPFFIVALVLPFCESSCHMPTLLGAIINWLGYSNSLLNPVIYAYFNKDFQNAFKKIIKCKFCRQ

[7] = molecular target: T5, Sodium-dependent dopamine transporter (Homo sapiens, UniProt Q01959); assay: Displacement of [125I]RTI-55 from human DAT expressed in HEK293 cells; format: cell-based; in short: as §2
T5 sequence (Q01959 whole entry): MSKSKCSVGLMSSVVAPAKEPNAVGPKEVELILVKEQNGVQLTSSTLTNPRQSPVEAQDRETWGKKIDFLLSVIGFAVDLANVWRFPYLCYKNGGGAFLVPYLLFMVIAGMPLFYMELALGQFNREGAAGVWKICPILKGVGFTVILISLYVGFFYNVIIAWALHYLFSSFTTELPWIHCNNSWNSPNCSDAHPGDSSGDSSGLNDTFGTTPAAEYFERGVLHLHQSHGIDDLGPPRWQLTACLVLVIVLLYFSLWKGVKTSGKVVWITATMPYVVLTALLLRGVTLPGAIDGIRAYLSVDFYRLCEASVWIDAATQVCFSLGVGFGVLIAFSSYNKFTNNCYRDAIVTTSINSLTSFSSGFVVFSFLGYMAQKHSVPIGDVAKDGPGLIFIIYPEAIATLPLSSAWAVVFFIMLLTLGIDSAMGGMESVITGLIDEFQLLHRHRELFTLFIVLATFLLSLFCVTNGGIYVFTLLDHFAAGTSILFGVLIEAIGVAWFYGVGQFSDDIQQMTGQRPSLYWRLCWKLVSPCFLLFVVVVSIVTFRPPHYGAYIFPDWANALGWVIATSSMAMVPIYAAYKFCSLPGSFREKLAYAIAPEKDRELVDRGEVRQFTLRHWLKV

D(3) dopamine receptor = D(3) dopamine receptor (Homo sapiens, UniProt P35462); assay: Inhibitory activity against dopamine D3
Sequence of D(3) dopamine receptor (P35462 whole entry): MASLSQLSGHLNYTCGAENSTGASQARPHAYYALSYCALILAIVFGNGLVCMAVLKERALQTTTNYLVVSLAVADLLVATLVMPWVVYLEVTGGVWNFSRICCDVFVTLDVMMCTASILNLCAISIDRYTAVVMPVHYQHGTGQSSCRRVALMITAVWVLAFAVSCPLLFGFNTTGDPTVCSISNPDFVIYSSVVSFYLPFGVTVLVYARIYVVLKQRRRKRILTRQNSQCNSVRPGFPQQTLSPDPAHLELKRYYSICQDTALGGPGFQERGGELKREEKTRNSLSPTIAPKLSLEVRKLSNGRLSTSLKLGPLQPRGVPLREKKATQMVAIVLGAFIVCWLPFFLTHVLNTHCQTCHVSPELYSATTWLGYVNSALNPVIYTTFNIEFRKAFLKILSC

[8] = molecular target: 5-hydroxytryptamine receptor 1B (Homo sapiens, UniProt P28222); assay: Inhibitory activity against 5HT1B
Sequence of 5-hydroxytryptamine receptor 1B (P28222 whole entry): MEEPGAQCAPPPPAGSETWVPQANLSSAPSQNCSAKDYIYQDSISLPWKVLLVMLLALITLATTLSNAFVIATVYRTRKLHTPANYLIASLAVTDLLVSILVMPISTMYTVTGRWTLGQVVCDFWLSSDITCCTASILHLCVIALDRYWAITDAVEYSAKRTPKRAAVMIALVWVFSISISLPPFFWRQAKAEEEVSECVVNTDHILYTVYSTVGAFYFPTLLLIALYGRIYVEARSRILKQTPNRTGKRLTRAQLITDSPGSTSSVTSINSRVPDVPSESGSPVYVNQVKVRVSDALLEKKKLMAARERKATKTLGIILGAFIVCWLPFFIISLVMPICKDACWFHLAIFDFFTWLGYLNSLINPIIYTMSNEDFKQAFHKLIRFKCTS

D(2) dopamine receptor = D(2) dopamine receptor (Homo sapiens, UniProt P14416); assay: Inhibitory activity against dopamine D2
Sequence of D(2) dopamine receptor (P14416 whole entry): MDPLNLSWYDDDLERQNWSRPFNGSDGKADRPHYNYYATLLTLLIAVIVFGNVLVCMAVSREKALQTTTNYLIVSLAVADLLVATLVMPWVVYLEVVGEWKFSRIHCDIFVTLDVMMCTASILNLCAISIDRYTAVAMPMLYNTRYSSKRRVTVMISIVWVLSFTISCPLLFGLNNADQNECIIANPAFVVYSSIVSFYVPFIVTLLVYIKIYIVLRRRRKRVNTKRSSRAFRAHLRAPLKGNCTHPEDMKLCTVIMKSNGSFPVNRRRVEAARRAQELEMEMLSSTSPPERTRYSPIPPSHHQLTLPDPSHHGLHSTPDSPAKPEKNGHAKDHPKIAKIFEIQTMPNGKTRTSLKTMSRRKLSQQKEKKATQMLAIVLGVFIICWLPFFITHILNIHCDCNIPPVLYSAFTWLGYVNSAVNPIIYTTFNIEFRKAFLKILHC

D(1A) dopamine receptor = D(1A) dopamine receptor (Homo sapiens, UniProt P21728); assay: Inhibitory activity against dopamine D1
Sequence of D(1A) dopamine receptor (P21728 whole entry): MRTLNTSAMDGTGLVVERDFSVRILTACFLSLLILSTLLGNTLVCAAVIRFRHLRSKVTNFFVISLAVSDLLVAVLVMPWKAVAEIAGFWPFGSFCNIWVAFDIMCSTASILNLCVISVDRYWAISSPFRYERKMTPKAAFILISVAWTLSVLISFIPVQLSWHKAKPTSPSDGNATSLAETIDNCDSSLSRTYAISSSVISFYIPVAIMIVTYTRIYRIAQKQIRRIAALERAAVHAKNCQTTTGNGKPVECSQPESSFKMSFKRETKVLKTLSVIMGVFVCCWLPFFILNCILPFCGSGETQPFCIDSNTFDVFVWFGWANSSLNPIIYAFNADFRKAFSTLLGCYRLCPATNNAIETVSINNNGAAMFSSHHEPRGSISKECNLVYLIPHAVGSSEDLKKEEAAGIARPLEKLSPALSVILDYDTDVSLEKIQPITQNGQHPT

[9] = molecular target: T5, Sodium-dependent dopamine transporter; assay: Inhibition of [3H] dopamine uptake into human DAT expressed in HEK293 cells; format: functional, cell-based; in short: as §1

T1 sequence (P31645 whole entry): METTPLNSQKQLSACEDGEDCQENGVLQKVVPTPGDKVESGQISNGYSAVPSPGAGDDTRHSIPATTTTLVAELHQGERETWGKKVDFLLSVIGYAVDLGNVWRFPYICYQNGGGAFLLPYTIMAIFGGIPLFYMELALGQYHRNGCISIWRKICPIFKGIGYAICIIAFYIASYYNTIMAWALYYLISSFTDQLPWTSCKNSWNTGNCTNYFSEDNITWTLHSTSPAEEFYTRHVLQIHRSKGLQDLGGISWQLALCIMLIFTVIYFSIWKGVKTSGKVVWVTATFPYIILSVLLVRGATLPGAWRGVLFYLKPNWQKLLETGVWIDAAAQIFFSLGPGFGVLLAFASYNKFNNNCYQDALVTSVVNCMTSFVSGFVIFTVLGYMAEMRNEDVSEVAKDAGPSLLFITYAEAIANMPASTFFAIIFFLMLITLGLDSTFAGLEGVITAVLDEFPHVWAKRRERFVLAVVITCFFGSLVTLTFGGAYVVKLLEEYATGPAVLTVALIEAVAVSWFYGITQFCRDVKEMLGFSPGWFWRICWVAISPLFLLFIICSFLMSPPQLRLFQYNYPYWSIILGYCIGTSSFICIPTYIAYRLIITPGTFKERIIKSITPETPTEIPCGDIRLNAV

Row | Compound | IC50 [1] | IC50 [2] | Ki [3] | Ki [4] | IC50 [5] | IC50 [6] | Ki [7] | IC50 (D(3) dopamine receptor) | IC50 [8] | IC50 (D(2) dopamine receptor) | IC50 (D(1A) dopamine receptor) | IC50 [9]
1 | CCCC(C(=O)c1ccc2ccccc2c1)N1CCCC1 (stereo unspecified) | 46 nM | 11.7 nM | 33.1 nM | 136 nM | > 10 µM | > 10 µM | 20.1 nM | > 10 µM | > 10 µM | > 10 µM | > 10 µM | 40 nM
2 | CCCC(C(=O)c1ccc(Br)cc1)N1CCCC1 (stereo unspecified) | 1050 nM | 83 nM | 830 nM | 386 nM | > 10 µM | > 10 µM | 51 nM | > 10 µM | > 10 µM | > 10 µM | > 10 µM | 39.5 nM
3 | CCCC(C(=O)c1ccccc1C)N1CCCC1 (stereo unspecified) | 2020 nM | 19.7 nM | 3720 nM | 425 nM | > 10 µM | > 10 µM | 59.7 nM | > 10 µM | > 10 µM | > 10 µM | > 10 µM | 63 nM
